Reference: ChEMBL document CHEMBL4732168, “Dihydroquinazolines enhance 20S proteasome activity and induce degradation of α-synuclein, an intrinsically disordered protein associated with neurodegeneration” (Bioorg Med Chem Lett, 2021)
Each block holds one compound with its values, some of them ahead of it.

How the values were obtained:
Assay type in all cases: protein-complex assay
[1] = biological target: T1, 20S proteasome (Homo sapiens) (UniProt P49721+P20618+P28074+P28062+P28065+P28072+P25786+P25787+P25788+P25789+P28066+P60900+O14818+Q8TAA3+P40306+A5LHX3+P49720+P28070+Q99436); assay: (§1) Activation of human 20S proteosome assessed as increase in 7-amino-4-methylcoumarin release at 30 uM using mixture of chymotrypsin-like Suc-LLVY-AMC, trypsin-like Boc-LRR-AMC and caspase-like Z-LLE-AM fluorogenic peptides as substrates preincubated for 15 mins followed by substrate mixture addition and measured for 1 hr by fluorescence assay relative to control; conditions: filed as activator, time 75.0 min
In short: (§2)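 Purified human 20S proteasome pre-incubated 15 min at 37°C with compound (3, 10 or 30 μM) or DMSO vehicle. Substrate mix then added: Suc-LLVY-AMC, Boc-LRR-AMC and Z-LLE-AMC, 13.3 μM each. AMC fluorescence followed over 1 h. Fold increase in activity calculated against untreated 20S.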

[2] = biological target: T1, 20S proteasome (Homo sapiens); assay: Activation of human 20S proteosome assessed as concentration required to cause double the proteosome activity using chymotrypsin-like Suc-LLVY-AMC fluorogenic peptide as substrate; conditions: filed as activator
In short: (§3)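 Human 20S proteasome activity measured by AMC fluorescence over time. Each fluorogenic substrate (CT-L Suc-LLVY-AMC, Tryp-L Boc-LRR-AMC, Casp-L Z-LLE-AMC) tested alone and as an equal-amount mixture. Six-point compound titration, 1.25–40 μM, run in triplicate. AC200, the concentration that doubles 20S activity, derived from the concentration-response curves.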

[3] = biological target: T1, 20S proteasome (Homo sapiens); assay: Activation of human 20S proteosome assessed as concentration required to cause double the proteosome activity using trypsin-like Boc-LRR-AMC fluorogenic peptide as substrate; conditions: filed as activator; in short: as §3
[4] = biological target: T1, 20S proteasome (Homo sapiens); assay: Activation of human 20S proteosome assessed as fold increase in proteosome activity at 5 uM using trypsin-like Boc-LRR-AMC fluorogenic peptide as substrate by fluorescence assay relative to control; conditions: filed as activator
[5] = biological target: T1, 20S proteasome (Homo sapiens); assay: Activation of human 20S proteosome assessed as fold increase in proteosome activity at 12.9 uM using chymotrypsin-like Suc-LLVY-AMC fluorogenic peptide as substrate by fluorescence assay relative to control; conditions: filed as activator
[6] = biological target: T1, 20S proteasome (Homo sapiens); assay: Activation of human 20S proteosome assessed as concentration required to cause double the proteosome activity using chymotrypsin-like Suc-LLVY-AMC, trypsin-like Boc-LRR-AMC and caspase-like Z-LLE-AM fluorogenic peptides as substrates; conditions: filed as activator; in short: as §3
[7] = biological target: T1, 20S proteasome (Homo sapiens); assay: as §1, with “3” for “30”; conditions: filed as activator, time 75.0 min; in short: as §2
[8] = biological target: T1, 20S proteasome (Homo sapiens); assay: Activation of human 20S proteosome assessed as fold increase in proteosome activity at 5.6 uM using caspase-like Z-LLE-AM fluorogenic peptide as substrate by fluorescence assay relative to control; conditions: filed as activator
[9] = biological target: T1, 20S proteasome (Homo sapiens); assay: Activation of human 20S proteosome assessed as concentration required to cause double the proteosome activity using caspase-like Z-LLE-AM fluorogenic peptide as substrate; conditions: filed as activator; in short: as §3
[10] = biological target: T1, 20S proteasome (Homo sapiens); assay: Activation of human 20S proteosome assessed as fold increase in proteosome activity at 2 uM using mixture of chymotrypsin-like Suc-LLVY-AMC, trypsin-like Boc-LRR-AMC and caspase-like Z-LLE-AM fluorogenic peptides as substrates by fluorescence assay relative to control; conditions: filed as activator
[11] = biological target: T1, 20S proteasome (Homo sapiens); assay: Activation of human 20S proteosome assessed as fold increase in proteosome activity at 1.7 uM using trypsin-like Boc-LRR-AMC fluorogenic peptide as substrate by fluorescence assay relative to control; conditions: filed as activator
[12] = biological target: T1, 20S proteasome (Homo sapiens); assay: Activation of human 20S proteosome assessed as fold increase in proteosome activity at 1.3 uM using mixture of chymotrypsin-like Suc-LLVY-AMC, trypsin-like Boc-LRR-AMC and caspase-like Z-LLE-AM fluorogenic peptides as substrates by fluorescence assay relative to control; conditions: filed as activator
[13] = biological target: T1, 20S proteasome (Homo sapiens); assay: Induction of human 20S proteosome mediated human alpha-synuclein degradation; conditions: filed as activator, dose 0.5-10 µM
In short: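 Compound pre-incubated with purified human 20S proteasome. Pure human α-synuclein then added and the mix incubated 4 h. Digests resolved and silver stained. α-Synuclein bands quantified using 20S proteasome subunits as loading control, n=3.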

[14] = biological target: T1, 20S proteasome (Homo sapiens); assay: Activation of human 20S proteosome assessed as fold increase in proteosome activity at 2.8 uM using caspase-like Z-LLE-AM fluorogenic peptide as substrate by fluorescence assay relative to control; conditions: filed as activator
[15] = biological target: T1, 20S proteasome (Homo sapiens); assay: Activation of human 20S proteosome assessed as fold increase in proteosome activity at 10.5 uM using chymotrypsin-like Suc-LLVY-AMC fluorogenic peptide as substrate by fluorescence assay relative to control; conditions: filed as activator
[16] = biological target: T1, 20S proteasome (Homo sapiens); assay: Activation of human 20S proteosome assessed as fold increase in proteosome activity at 5.8 uM using caspase-like Z-LLE-AM fluorogenic peptide as substrate by fluorescence assay relative to control; conditions: filed as activator
[17] = biological target: T1, 20S proteasome (Homo sapiens); assay: Activation of human 20S proteosome assessed as fold increase in proteosome activity at 8.1 uM using chymotrypsin-like Suc-LLVY-AMC fluorogenic peptide as substrate by fluorescence assay relative to control; conditions: filed as activator
[18] = biological target: T1, 20S proteasome (Homo sapiens); assay: Activation of human 20S proteosome assessed as fold increase in proteosome activity at 2.5 uM using trypsin-like Boc-LRR-AMC fluorogenic peptide as substrate by fluorescence assay relative to control; conditions: filed as activator
[19] = biological target: T1, 20S proteasome (Homo sapiens); assay: Activation of human 20S proteosome assessed as fold increase in proteosome activity at 2.3 uM using mixture of chymotrypsin-like Suc-LLVY-AMC, trypsin-like Boc-LRR-AMC and caspase-like Z-LLE-AM fluorogenic peptides as substrates by fluorescence assay relative to control; conditions: filed as activator

Compound: COc1ccc2c(c1)N=C(C)N(Cc1ccccc1)C2c1ccccc1 (configuration not stated)
fold change (FC) [1]: 1.8

Compound: COc1ccc2c(c1)N=C(C1CCCCC1)N(Cc1ccccc1)C2c1ccccc1 (configuration not stated)
fold change (FC) [1]: 6.5

Compound: COc1ccc2c(c1)N=C(C1CC1)N(Cc1ccccc1)C2c1ccccc1 (configuration not stated)
fold change (FC) [1]: 2.7

Compound: COc1ccc2c(c1)N=C(c1ccccc1)N(CC1CCN(C)CC1)C2c1ccccc1 (configuration not stated)
fold change (FC) [1]: 1.2

Compound: CCCCCCN1C(c2ccccc2)=Nc2cc(OC)ccc2C1c1ccccc1 (configuration not stated)
fold change (FC) [1]: 1.6

Compound: COc1ccc2c(c1)N=C(c1ccccc1)N(CC1CCCCC1)C2c1ccccc1 (configuration not stated)
fold change (FC) [1]: 8.2

Compound: COc1ccc2c(c1)N=C(c1ccccc1)N(CC1CCOCC1)C2c1ccccc1 (configuration not stated)
fold change (FC) [1]: 1.6

Compound: CCCCCC1=Nc2cc(OC)ccc2C(c2ccccc2)N1Cc1ccccc1 (configuration not stated)
fold change (FC) [1]: 2.8

Compound: COc1ccc2c(c1)N=C(C(C)C)N(Cc1ccccc1)C2c1ccccc1 (configuration not stated)
fold change (FC) [1]: 2.3

Compound: COc1ccc2c(c1)N=C(c1ccccc1)N(C1CCCCC1)C2c1ccccc1 (configuration not stated)
fold change (FC) [1]: 6.7

Compound: COc1ccc2c(c1)N=C(c1ccccc1)N(C1CCN(C)CC1)C2c1ccccc1 (configuration not stated)
fold change (FC) [1]: 1

The remaining lines, values ahead:

fold change (FC) [1]: 2.7
Compound: COc1ccc2c(c1)N=C(c1ccccc1)N(CC#N)C2c1ccccc1 (configuration not stated)

AC200 [2]: 12.9 µM
AC200 [3]: 5 µM
fold change (FC) [4]: 11.7
fold change (FC) [5]: 5.6
fold change (FC) [1]: 7.9
AC200 [6]: 2 µM
Activity [7]: > 200%
fold change (FC) [8]: 13.4
AC200 [9]: 5.6 µM
fold change (FC) [10]: 10.1
Compound: COc1ccc2c(c1)N=C(c1ccccc1)N(Cc1ccccc1)C2c1ccccc1 (configuration not stated)

fold change (FC) [1]: 4
Compound: c1ccc(CN2C(c3ccccc3)=Nc3ccccc3C2c2ccccc2)cc1 (configuration not stated)

fold change (FC) [1]: 6.9
Compound: COc1ccc2c(c1)N=C(c1ccccc1)N(c1ccccn1)C2c1ccccc1 (configuration not stated)

AC200 [2]: 10.5 µM
AC200 [3]: 1.7 µM
fold change (FC) [11]: 8.7
fold change (FC) [12]: 5.5
fold change (FC) [1]: 7
Activity [13]: Dose-dependent effect
fold change (FC) [14]: 10.6
AC200 [6]: 1.3 µM
Activity [7]: > 200%
fold change (FC) [15]: 3.8
AC200 [9]: 2.8 µM
Compound: COc1ccc2c(c1)N=C(c1ccccc1)N(C1CCN(Cc3ccccc3)CC1)C2c1ccccc1 (configuration not stated)

fold change (FC) [1]: 8.1
Compound: Cc1ccc2c(c1)N=C(c1ccccc1)N(Cc1ccccc1)C2c1ccccc1 (configuration not stated)

fold change (FC) [1]: 5.3
Compound: COc1ccc2c(c1)N=C(c1ccccc1)N(c1cccc3cccnc13)C2c1ccccc1 (configuration not stated)

fold change (FC) [1]: 2.8
Compound: COc1ccc2c(c1)N=C(c1ccccc1)N(CCc1ccccn1)C2c1ccccc1 (configuration not stated)

fold change (FC) [1]: 5.9
Compound: COc1ccc2c(c1)N=C(c1ccccc1)N(c1cccnc1)C2c1ccccc1 (configuration not stated)

fold change (FC) [1]: 2
Compound: COc1ccc2c(c1)N=C(c1ccccc1)N(Cc1ccccn1)C2c1ccccc1 (configuration not stated)

fold change (FC) [1]: 2.8
Compound: CCCCCc1ccc2c(c1)N=C(c1ccccc1)N(Cc1ccccc1)C2c1ccccc1 (configuration not stated)

fold change (FC) [1]: 2.3
Compound: C=CCN1C(c2ccccc2)=Nc2cc(OC)ccc2C1c1ccccc1 (configuration not stated)

fold change (FC) [16]: 15.3
AC200 [2]: 8.1 µM
AC200 [3]: 2.5 µM
fold change (FC) [1]: 9.5
fold change (FC) [17]: 6.7
fold change (FC) [18]: 15
AC200 [6]: 2.3 µM
Activity [7]: > 200%
fold change (FC) [19]: 11.1
AC200 [9]: 5.8 µM
Compound: COc1ccc2c(c1)N=C(c1ccccc1)N(c1ccccc1)C2c1ccccc1 (configuration not stated)
